ChEMBL document CHEMBL1155278, “3,4-Diaryl-isoxazoles and -imidazoles as potent dual inhibitors of p38alpha mitogen activated protein kinase and casein kinase 1delta” (J Med Chem, 2009)

Columns and labels:
[1] = target: Serine/threonine-protein kinase PLK1 (Homo sapiens) (UniProt P53350); assay: Inhibition of okadaic acid-induced PLK1 assessed as residual activity at 10 uM by Cherenkov counting relative to control in presence of 5 uM ATP
Summary of the method: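 Single-concentration profiling at 10 μM in a 78-kinase panel. Kinase activity is expressed as a percentage of control assays run without compound.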

[2] = target: 3-phosphoinositide-dependent protein kinase 1 (Homo sapiens) (UniProt O15530); assay: Inhibition of PDK1 assessed as residual activity at 10 uM by Cherenkov counting relative to control in presence of 20 uM ATP
[3] = target: Tyrosine-protein kinase CSK (Homo sapiens) (UniProt P41240); assay: Inhibition of CSK assessed as residual activity at 0.1 uM by Cherenkov counting relative to control in presence of 20 uM ATP
Summary of the method: (§1)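 Single-concentration screen at 0.1 µM across a panel of 76 protein kinases. Each kinase was run at an ATP concentration approximating its ATP Km. Results are % mean residual activity versus control assays without compound (n = 3 ± SD).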

[4] = target: Fibroblast growth factor receptor 1 (Homo sapiens) (UniProt P11362); assay: Inhibition of FGFR1 assessed as residual activity at 0.1 uM by Cherenkov counting relative to control in presence of 20 uM ATP; summary of the method: as §1
[5] = target: Tyrosine-protein kinase SYK (Homo sapiens) (UniProt P43405); assay: Inhibition of SYK assessed as residual activity at 0.1 uM by Cherenkov counting relative to control in presence of 20 uM ATP
Summary of the method: (§2)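 Single-concentration screen at 0.1 μM in a 76-kinase panel. ATP for each kinase was set near its Km for ATP. Residual activity is given as a percentage of control assays without compound, mean of n = 3 ± SD.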

[6] = target: Mitogen-activated protein kinase 13 (Homo sapiens) (UniProt O15264); assay: Inhibition of p38delta assessed as residual activity at 0.1 uM by Cherenkov counting relative to control; summary of the method: as §2
[7] = target: T1, MAP kinase-activated protein kinase 5 (Homo sapiens) (UniProt Q8IW41); assay: Inhibition of PRAK assessed as residual activity at 0.1 uM by Cherenkov counting relative to control in presence of 20 uM ATP; summary of the method: as §2
T1 sequence (whole entry): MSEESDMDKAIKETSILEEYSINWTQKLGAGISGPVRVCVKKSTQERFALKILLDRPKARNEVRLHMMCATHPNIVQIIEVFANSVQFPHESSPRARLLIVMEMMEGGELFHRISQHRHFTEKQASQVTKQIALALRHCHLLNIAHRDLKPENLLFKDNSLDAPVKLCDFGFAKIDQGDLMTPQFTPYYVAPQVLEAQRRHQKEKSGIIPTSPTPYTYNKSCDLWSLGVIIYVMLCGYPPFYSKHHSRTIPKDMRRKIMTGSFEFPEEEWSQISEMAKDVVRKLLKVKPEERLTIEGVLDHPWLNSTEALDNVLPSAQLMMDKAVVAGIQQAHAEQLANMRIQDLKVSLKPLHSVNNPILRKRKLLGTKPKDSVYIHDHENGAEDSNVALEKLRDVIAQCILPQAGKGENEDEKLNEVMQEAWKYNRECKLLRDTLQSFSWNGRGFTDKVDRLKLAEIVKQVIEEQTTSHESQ

[8] = target: T2, Eukaryotic elongation factor 2 kinase (Homo sapiens) (UniProt O00418); assay: Inhibition of EF2K assessed as residual activity at 0.1 uM by Cherenkov counting relative to control in presence of 5 uM ATP; summary of the method: as §1
T2 sequence (whole entry): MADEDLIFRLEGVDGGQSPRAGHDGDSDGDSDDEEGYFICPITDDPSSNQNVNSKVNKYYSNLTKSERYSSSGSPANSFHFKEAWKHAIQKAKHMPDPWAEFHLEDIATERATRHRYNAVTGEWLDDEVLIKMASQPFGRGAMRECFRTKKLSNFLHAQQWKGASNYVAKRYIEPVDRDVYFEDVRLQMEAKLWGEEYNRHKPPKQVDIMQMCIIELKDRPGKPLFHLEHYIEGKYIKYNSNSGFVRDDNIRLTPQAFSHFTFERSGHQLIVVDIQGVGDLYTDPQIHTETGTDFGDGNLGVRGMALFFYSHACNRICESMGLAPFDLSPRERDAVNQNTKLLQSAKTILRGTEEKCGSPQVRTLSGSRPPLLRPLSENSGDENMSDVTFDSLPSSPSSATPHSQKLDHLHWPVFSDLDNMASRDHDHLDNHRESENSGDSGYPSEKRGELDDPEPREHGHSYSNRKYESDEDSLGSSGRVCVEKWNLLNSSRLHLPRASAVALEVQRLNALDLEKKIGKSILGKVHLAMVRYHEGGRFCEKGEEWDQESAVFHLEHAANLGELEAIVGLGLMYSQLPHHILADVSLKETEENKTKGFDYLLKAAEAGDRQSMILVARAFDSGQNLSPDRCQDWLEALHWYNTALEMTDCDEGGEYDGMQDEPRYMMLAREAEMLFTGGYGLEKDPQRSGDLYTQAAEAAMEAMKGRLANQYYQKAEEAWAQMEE

[9] = Inhibition of PHK assessed as residual activity at 0.1 uM by Cherenkov counting relative to control
Summary of the method: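 Single-concentration selectivity screen at 0.1 μM against a panel of 76 protein kinases. Each kinase was run at an ATP level approximating its Km for ATP. Output is mean residual activity as % of the control assay without compound, n = 3 ± SD.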

Tyrosine-protein kinase CSK (Homo sapiens), sequence (P41240 2-450 limits assumed): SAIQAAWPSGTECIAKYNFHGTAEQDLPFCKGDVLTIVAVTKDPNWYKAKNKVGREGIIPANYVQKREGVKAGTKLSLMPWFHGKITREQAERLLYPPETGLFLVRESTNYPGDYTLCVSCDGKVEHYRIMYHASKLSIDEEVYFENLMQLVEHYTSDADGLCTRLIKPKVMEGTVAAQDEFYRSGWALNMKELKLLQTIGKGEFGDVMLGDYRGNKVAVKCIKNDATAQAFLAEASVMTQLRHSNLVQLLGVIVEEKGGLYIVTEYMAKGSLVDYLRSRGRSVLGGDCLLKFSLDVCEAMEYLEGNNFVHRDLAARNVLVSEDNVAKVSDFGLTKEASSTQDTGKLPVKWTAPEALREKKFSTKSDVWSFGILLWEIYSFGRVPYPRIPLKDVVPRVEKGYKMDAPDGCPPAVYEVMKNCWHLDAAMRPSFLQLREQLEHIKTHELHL
Mitogen-activated protein kinase 13 (Homo sapiens), sequence (O15264 whole entry): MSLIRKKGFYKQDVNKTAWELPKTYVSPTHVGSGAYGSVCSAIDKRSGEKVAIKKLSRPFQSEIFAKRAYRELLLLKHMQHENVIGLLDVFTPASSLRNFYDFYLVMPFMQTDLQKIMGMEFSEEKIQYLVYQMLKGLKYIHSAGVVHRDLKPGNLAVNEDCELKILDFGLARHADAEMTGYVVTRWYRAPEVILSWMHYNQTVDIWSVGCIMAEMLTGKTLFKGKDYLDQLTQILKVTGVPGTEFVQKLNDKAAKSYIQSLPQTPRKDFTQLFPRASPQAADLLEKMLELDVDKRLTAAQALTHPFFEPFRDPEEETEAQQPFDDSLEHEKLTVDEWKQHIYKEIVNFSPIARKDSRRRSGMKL
Serine/threonine-protein kinase PLK1 (Homo sapiens), sequence (P53350 whole entry): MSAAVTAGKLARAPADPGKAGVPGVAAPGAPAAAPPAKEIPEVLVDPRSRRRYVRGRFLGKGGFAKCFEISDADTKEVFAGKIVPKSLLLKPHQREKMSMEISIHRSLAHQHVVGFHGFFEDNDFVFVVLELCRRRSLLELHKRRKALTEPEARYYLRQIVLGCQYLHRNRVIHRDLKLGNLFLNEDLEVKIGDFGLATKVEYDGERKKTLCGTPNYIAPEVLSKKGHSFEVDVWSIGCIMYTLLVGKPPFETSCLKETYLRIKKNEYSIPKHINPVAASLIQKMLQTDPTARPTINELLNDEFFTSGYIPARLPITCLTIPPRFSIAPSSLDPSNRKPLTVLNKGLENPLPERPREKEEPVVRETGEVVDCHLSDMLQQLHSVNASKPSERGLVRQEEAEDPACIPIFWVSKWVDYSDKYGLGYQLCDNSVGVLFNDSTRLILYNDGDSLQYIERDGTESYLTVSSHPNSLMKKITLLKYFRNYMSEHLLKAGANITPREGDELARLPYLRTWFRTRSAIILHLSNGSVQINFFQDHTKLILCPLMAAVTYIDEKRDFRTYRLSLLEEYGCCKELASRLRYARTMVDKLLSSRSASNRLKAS
3-phosphoinositide-dependent protein kinase 1 (Homo sapiens), sequence (O15530 whole entry, looked up): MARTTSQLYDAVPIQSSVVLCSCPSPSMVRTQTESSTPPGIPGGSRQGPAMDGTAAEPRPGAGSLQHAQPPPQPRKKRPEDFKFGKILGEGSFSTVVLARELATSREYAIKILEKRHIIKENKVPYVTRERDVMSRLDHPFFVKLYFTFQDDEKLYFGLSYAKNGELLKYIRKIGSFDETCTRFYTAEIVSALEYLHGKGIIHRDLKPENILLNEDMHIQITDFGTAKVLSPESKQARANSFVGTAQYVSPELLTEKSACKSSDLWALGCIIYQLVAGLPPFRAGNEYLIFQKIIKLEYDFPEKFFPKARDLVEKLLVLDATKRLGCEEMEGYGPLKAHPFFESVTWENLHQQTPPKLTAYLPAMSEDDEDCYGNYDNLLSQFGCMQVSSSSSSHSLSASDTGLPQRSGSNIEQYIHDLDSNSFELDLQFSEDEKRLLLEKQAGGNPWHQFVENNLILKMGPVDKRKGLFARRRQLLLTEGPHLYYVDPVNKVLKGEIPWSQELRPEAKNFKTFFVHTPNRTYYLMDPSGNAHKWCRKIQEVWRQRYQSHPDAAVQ
Fibroblast growth factor receptor 1 (Homo sapiens), sequence (P11362 22-822 limits assumed): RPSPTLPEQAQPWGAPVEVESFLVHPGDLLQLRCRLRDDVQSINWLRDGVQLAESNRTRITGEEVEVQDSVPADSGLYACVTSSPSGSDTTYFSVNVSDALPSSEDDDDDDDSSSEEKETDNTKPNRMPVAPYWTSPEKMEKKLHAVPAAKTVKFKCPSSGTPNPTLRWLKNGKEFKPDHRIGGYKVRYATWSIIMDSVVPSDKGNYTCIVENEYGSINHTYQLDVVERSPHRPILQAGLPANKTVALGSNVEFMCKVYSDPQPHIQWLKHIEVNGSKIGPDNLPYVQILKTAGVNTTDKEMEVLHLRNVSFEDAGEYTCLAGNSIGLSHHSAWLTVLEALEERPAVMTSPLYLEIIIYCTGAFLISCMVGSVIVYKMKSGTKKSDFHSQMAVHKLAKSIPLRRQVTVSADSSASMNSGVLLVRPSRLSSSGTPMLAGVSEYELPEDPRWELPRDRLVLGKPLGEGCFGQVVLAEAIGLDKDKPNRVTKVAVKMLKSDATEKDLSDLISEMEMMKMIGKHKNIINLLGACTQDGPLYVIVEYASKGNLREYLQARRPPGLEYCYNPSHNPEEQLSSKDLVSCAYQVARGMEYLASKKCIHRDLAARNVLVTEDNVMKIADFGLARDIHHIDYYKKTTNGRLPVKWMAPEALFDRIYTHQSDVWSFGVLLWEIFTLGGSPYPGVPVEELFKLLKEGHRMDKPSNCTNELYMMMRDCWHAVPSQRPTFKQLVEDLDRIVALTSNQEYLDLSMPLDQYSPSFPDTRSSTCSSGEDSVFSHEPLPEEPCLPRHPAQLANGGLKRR

Activity [1]	Activity [2]	Activity [3]	Activity [4]	Activity [5]	Activity [6]	Activity [7]	Activity [8]	Activity [9]	Compound
105%	85%								CC(C)c1noc(-c2ccc(F)cc2)c1-c1ccncc1
104%	82%								CC(C)c1onc(-c2ccc(F)cc2)c1-c1ccncc1
		79%	50%	86%	100%	101%	102%	102%	COc1ccc(/C=C/C(=O)Nc2cc(-c3[nH]c([S+](C)[O-])nc3-c3ccc(F)cc3)ccn2)c(OC)c1 (stereo not drawn)
		81%	50%	86%	90%	83%	100%	99%	COc1ccc(/C=C/C(=O)Nc2cc(-c3[nH]c(SC)nc3-c3ccc(F)cc3)ccn2)c(OC)c1
